SENP7 block – blocks the human protease SENP7. Q9BQF6. recombinant SENP7, Z-RLRGG-aminoluciferin luminescence, 40 min. inhibition, % at 5 µM. 1.5% of 330,000 active. AID 434973;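 active = inhibition above about 50% at the single test dose, limit read from the data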;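 note: plate controls were DMSO with enzyme for no effect and no enzyme buffer wells for full effect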
SENP1 inh – inhibitors of human SENP1 SUMO protease catalytic domain. Q9P0U3. recombinant SENP1 catalytic domain, CyPet-SUMO1-YPet FRET cleavage. inhibition, % at 10 µM. 0.21% of 360,000 active. AID 624204;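 active = inhibition at least 30% at 10 µM, raw YFP signal under a set limit, fluorescence ratio 0.5 to 1.5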;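 note: 0% = enzyme with DMSO and 100% = no enzyme wells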
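Test system: recombinant human SENP1 catalytic domain, His6-tagged / Medium: pH 8 Tris buffer with EDTA, NaCl, BME, BSA, NP40, catalase / Also added: SUMO1 FRET substrate flanked by Cypet and Ypet, 25 nM / Times: 50 min reaction at room temperature / Signal: FRET, CFP and YFP emission / Control set: no-enzyme low control and enzyme-plus-DMSO high control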
SENP6 inh – SENP6 protease inhibition | Q9GZR1 | Recombinant SENP6 catalytic domain, aminoluciferin luminescence | inhibition, % at 10 µM | 1.8% of 330,000 active;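 active = inhibition above about 50% at the single tested dose, limit read from the data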;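 note: plate controls were DMSO wells with enzyme for no effect and DMSO wells lacking enzyme for full effect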
SENP8 block-1 – SENP8 (human) protease inhibition. Q96LD8. recombinant SENP8, Nedd8 substrate fluorescence. inhibition, % at 20 µM. 0.64% of 360,000 active; in the data active = inhibition mostly above about 40%, no sharp cut-off; inactive = mostly below about 27%
Target sequence (Q96LD8 whole entry, looked up): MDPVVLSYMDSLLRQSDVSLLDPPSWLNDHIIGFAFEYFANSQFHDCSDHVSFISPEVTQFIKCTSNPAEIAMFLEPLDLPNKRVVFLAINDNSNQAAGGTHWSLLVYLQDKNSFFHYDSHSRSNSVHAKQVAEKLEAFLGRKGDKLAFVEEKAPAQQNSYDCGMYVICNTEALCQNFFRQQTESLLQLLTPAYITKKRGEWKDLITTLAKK
SENP8 block-2 – blocks the human protease SENP8; Q96LD8; purified SENP8, Z-RLRGG-aminoluciferin cleavage, luminescence; inhibition, % at 10 µM; 1.2% of 330,000 active; in the data active = inhibition above about 50%
SENP8 confirm – human SENP8 inhibition, confirmed | shares compounds with SENP7 block | Recombinant SENP8, Z-RLRGG-aminoluciferin luminescence, 60 min | inhibition, % at 12.5 µM | 40% of 6,200 active | AID 488912;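 active = mean inhibition across replicates above about 50%, limit read from the data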
SENP6 conf – confirmation of human SENP6 protease inhibitors; recombinant SENP6, Z-RLRGG-aminoluciferin luminescence; 58% of 6,200 active; shares compounds with SENP7 block; inhibition, % at 12.5 µM
SENP7 conf – confirmation of human SENP7 protease inhibitors | recombinant SENP7, Z-RLRGG-aminoluciferin luminescence, 40 min | 69% of 6,200 active | shares compounds with SENP7 block | inhibition, % at 12.5 µM | AID 488917
Casp3 select – selectivity test for SENP inhibitors: human caspase-3 inhibition; 60% of 6,200 active; AID 488918; purified caspase-3, Z-DEVD-aminoluciferin luminescence, 60 min; inhibition, % at 12.5 µM; shares compounds with SENP7 block;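 active = mean inhibition above about 50%, limit read from the data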;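 note: plate controls were enzyme with DMSO for no effect and wells without caspase-3 for full effect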
Target sequence (P42574 28-227 limits assumed): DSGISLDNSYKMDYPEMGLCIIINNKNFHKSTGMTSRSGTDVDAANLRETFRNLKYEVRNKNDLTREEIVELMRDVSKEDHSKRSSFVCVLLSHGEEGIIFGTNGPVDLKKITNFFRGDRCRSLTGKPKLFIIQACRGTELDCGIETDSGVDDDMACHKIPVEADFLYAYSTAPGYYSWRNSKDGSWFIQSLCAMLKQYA
Luc interf – interferes with luciferase luminescence in SENP counter-screen. shares compounds with SENP7 block. Pre-incubated SENP8/Z-RLRGG-aminoluciferin, luciferase luminescence interference. inhibition, % at 12.5 µM. 39% of 6,200 active. AID 488919;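 active = mean inhibition above about 50% when retested at one dose, limit read from the data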;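 note: plate controls were DMSO wells with completed reaction for no effect and substrate without enzyme for full effect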
The depositor's hits bear a star; / = no result given. Sampled rows, rich in hits. Any-hit rate of the full collection: about 2.5%.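 Rule for the calls, unless noted: active = mean inhibition above about 50% in the one-dose retest (limit read from the data); inactive = the rest.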

SMILES | SENP7 block | SENP1 inh | SENP6 inh | SENP8 block-1 | SENP8 block-2 | SENP8 confirm | SENP6 conf | SENP7 conf | Casp3 select | Luc interf
O=C(Nc1cccnc1)c1cc(-c2ccc(Cl)cc2)on1 | 86* | 0 | 60* | 28 | 29 | 29 | 31 | 67* | 56* | 24
CC(NC(=S)Nc1c(Br)cccc1OC(F)F)C(C)(C)C (centres undefined) | 3 | -2 | 3 | 10 | -2 | / | / | / | / | /
COc1ccc(/C=N/N2CCN(c3ccccc3OC)CC2)cc1OC | -10 | 2 | 3 | 8 | 3 | / | / | / | / | /
Cc1ccc(CN2CCN(Cc3ccncc3)CC2CCO)o1 (centres undefined) | 7 | -2 | 76* | 19 | -9 | -20 | -21 | -9 | -10 | -6
CSC1=NSC2=NC(=O)/C(=C\c3ccc(OC(=O)c4ccco4)cc3)C(=N)N12 | 37 | -118 | 89* | 15 | 91* | 90* | 90* | 96* | 90* | 4
O=C(O)c1ccc(/C=C/c2nc3sc4c(c3c(=O)[nH]2)CCC4)cc1 | 7 | -32 | 5 | -442 | -9 | / | / | / | / | /
COc1cccc(-c2nc(-c3cccs3)no2)c1 | 92* | 0 | 90* | 24 | 83* | 13 | 87* | 98* | 70* | 62*
CSc1ccccc1-c1nnc(-c2ccc(Cl)cc2Cl)o1 | 35 | 1 | -17 | -497 | -22 | / | / | / | / | /
CCOc1ccc(NC(=O)Nc2ccccc2C(N)=O)cc1 | 100* | 3 | 98* | 11 | 91* | 95* | 97* | 102* | 98* | 32
Clc1ccc(-c2nc3n(n2)Cc2ccccc2-3)cc1 | 99* | -1 | 63* | 20 | 87* | -20 | 11 | 26 | 30 | 2
O=C(COC(=O)C1CC(=O)N(CCc2ccccc2)C1)c1ccc[nH]1 (centres undefined) | -13 | -1 | -23 | -3 | -8 | / | / | / | / | /
COc1ccc(CC(=O)OCC(=O)Nc2cc(Cl)ccc2C)cc1 | 14 | 6 | 0 | -1 | -5 | / | / | / | / | /
CCN(CC)C(=O)C1=C(C)N(Cc2ccccc2)C(=O)C(CC(=O)NCc2cccc3ccccc23)C1 (centres undefined) | / | 2 | / | 0 | / | / | / | / | / | /
C=CCN(CC=C)C(=S)NC(=O)c1ccc(C)c(Br)c1 | -2 | 1 | 2 | 12 | -10 | / | / | / | / | /
Nc1ccccc1C(=O)N1CCc2ccccc21 | -16 | 2 | 55* | -42 | 14 | 42 | 36 | 25 | 43 | 55*
O=C(C=Cc1ccc2c(c1)OCO2)c1ccccc1 | / | -11 | / | -57 | / | / | / | / | / | /
CC1CCCC(NC(=O)c2cccc(S(=O)(=O)N3CCOCC3)c2)C1C (centres undefined) | / | 3 | / | 6 | / | / | / | / | / | /
O=C(Nc1ccccc1)C(=O)c1c[nH]c2ccccc12 | 97* | 1 | 93* | 2 | 89* | 86* | 90* | 100* | 85* | 38
CC1=NN(C(N)=S)C(=O)C1N=Nc1cccc(C(=O)O)c1 (centres undefined) | 91* | 0 | 93* | 27 | 85* | 92* | 92* | 100* | 84* | 47
Cc1cc(C(=O)Nc2ccon2)c(C)o1 | -9 | -7 | -39 | 1 | -10 | / | / | / | / | /
Cc1cc(O)ccc1Nc1nc(-c2cccs2)cs1 | -3 | 4 | 70* | 6 | 70* | -8 | 95* | 100* | 78* | 94*
Cc1cc(C)n(-c2ccc(C(=O)Nc3sccc3C(N)=O)cc2)n1 | 63* | -5 | 75* | -234 | 37 | 64* | 64* | 82* | 58* | 37
COCCOC(=O)N1CCCCC1c1cc(C(=O)NCc2ccc(Cl)c(Cl)c2)no1 (centres undefined) | / | 2 | / | 11 | / | / | / | / | / | /
Cc1c(N)cccc1N | 4 | 4 | 6 | 20 | 14 | / | / | / | / | /

Screens: PubChem, Sanford-Burnham Center for Chemical Genomics
